Experimental data as given in ChEMBL document CHEMBL2021913, “Synthesis and biological evaluation of some novel thiazole substituted benzotriazole derivatives” (2012).
In brackets after ≈: the same amount, converted by molar mass. Activity calls are given as the source filed them. The calls are words filed in the database; no cut-off is given here.

Columns and labels:
Format in all cases: functional
Bacillus subtilis [1] = assay: Antimicrobial activity against Bacillus subtilis 2250 at 35 degC after 18 to 24 hrs by NCCLS method based antimicrobial assay; conditions: for MBC: read-out: MBC99.9
Pseudomonas aeruginosa [2] = assay: Antimicrobial activity against Pseudomonas aeruginosa 2036 at 35 degC after 18 to 24 hrs by NCCLS method based antimicrobial assay; conditions: for MBC: read-out: MBC99.9
Aspergillus niger [3] = assay: Antimicrobial activity against Aspergillus niger 545 at 35 degC after 48 hrs by CLSI method based antimicrobial assay
How it was run: (§1)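 Broth microdilution following CLSI guidelines over 256 to 1 µg/mL. MIC90 is the lowest concentration completely inhibiting growth. For MFC, 0.1 mL from each tube spread on agar and CFU counted after 48 h at 35 °C; MFC is lowest concentration killing 99.9% of inoculum. MFC/MIC ratio calculated: […], ≤4 as fungicidal.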

Candida albicans [4] = assay: Antimicrobial activity against Candida albicans 3471 at 35 degC after 48 hrs by CLSI method based antimicrobial assay; conditions: for MFC: read-out: MFC99.9; how it was run: as §1
Candida albicans [5] = assay: Ratio of MFC99.9 to MIC90 for Candida albicans 3471 at 35 degC after 48 hrs by CLSI method based antimicrobial assay; how it was run: as §1
Staphylococcus aureus [6] = assay: Antimicrobial activity against Staphylococcus aureus 2079 at 128 ug/disc at 35 degC after 24 hrs by agar-well diffusion assay; conditions: for zone of inhibition at 128 µg/disc: Staphylococcus aureus, 2079, 24 h, read-out: DIZ
How it was run: (§2)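 Agar-well diffusion: 24 h bacterial cultures adjusted to 0.5 McFarland (1.5 × 10⁸ CFU/mL) and mixed into molten Mueller-Hinton agar before pouring. 6 mm wells punched and each filled with 50 µL of compound stock or control. Plates incubated 35 °C for 24 h. Zone of growth inhibition diameter measured with vernier caliper.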

Escherichia coli [7] = assay: Antimicrobial activity against Escherichia coli 2109 at 128 ug/disc at 35 degC after 24 hrs by agar-well diffusion assay; conditions: for zone of inhibition at 128 µg/disc: Escherichia coli, 2109, 24 h, read-out: DIZ; how it was run: as §2
Bacillus subtilis [8] = assay: Antimicrobial activity against Bacillus subtilis 2250 at 128 ug/disc at 35 degC after 24 hrs by agar-well diffusion assay; conditions: for zone of inhibition at 128 µg/disc: Bacillus subtilis, 2250, 24 h, read-out: DIZ; how it was run: as §2
Pseudomonas aeruginosa [9] = assay: Antimicrobial activity against Pseudomonas aeruginosa 2036 at 128 ug/disc at 35 degC after 24 hrs by agar-well diffusion assay; conditions: for zone of inhibition at 128 µg/disc: Pseudomonas aeruginosa, 2036, 24 h, read-out: DIZ; how it was run: as §2
Aspergillus niger [10] = assay: Antimicrobial activity against Aspergillus niger 545 at 128 ug/disc at 37 degC after 24 to 72 hrs by agar-well diffusion assay; conditions: in the assay text read “disc diffusion assay” for “agar-well diffusion assay”
How it was run: (§3)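 Potato dextrose agar base plates overlaid with seeded agar cooled to 40 °C and inoculated with spores from 10-day cultures, final 1 × 10⁶ spores/mL. Compounds dissolved in DMSO at 128 µg/mL and applied on 6 mm filter-paper discs placed on chilled seeded medium. Nystatin positive control, DMSO negative control. Incubation 24–72 h at 37 °C. Inhibition zone diameter read by vernier caliper.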

Candida albicans [11] = assay: Antimicrobial activity against Candida albicans 3471 at 128 ug/disc at 37 degC after 24 to 72 hrs by agar-well diffusion assay; conditions: for zone of inhibition at 128 µg/disc: read-out: DIZ; how it was run: as §3
Staphylococcus aureus [12] = assay: Antimicrobial activity against Staphylococcus aureus 2079 at 35 degC after 18 to 24 hrs by NCCLS method based antimicrobial assay; conditions: for MBC: read-out: MBC99.9
Escherichia coli [13] = assay: Antimicrobial activity against Escherichia coli 2109 at 35 degC after 18 to 24 hrs by NCCLS method based antimicrobial assay; conditions: for MBC: read-out: MBC99.9

MIC (Bacillus subtilis [1]) | MIC (Pseudomonas aeruginosa [2]) | MIC (Candida albicans [4]; Candida albicans, 3471, 48 h) | MIC (Staphylococcus aureus [12]) | MIC (Escherichia coli [13]) | MIC (Aspergillus niger [3]) | SMILES | MBC99.9 (Bacillus subtilis [1]) | MBC99.9 (Pseudomonas aeruginosa [2]) | MFC99.9 (Aspergillus niger [3]) | MFC (Candida albicans [4]; Candida albicans, 3471, 48 h) | Ratio (Candida albicans [5]) | diameter of the inhibition zone (DIZ) (Staphylococcus aureus [6]) | zone of inhibition at 128 µg/disc (Escherichia coli [7]) | diameter of the inhibition zone (DIZ) (Bacillus subtilis [8]) | diameter of the inhibition zone (DIZ) (Pseudomonas aeruginosa [9]) | diameter of the inhibition zone (DIZ) (Aspergillus niger [10]) | zone of inhibition at 128 µg/disc (Candida albicans [11]) | MBC99.9 (Staphylococcus aureus [12]) | MBC (Escherichia coli [13]) | MBC99.9 (Escherichia coli [13]) | other results
inactive | inactive | 64 µg/mL (≈ 110 µM) | inactive | 32 µg/mL (≈ 55.1 µM) |  | FC(F)(F)c1cc(-c2csc(N/N=C(/Cn3nnc4ccccc43)c3ccc(Cl)cc3)n2)cc(C(F)(F)F)c1 | inactive | inactive | inactive | 128 µg/mL (≈ 220 µM) | 2 | inactive | 21.1 mm | inactive | inactive | inactive | 13.7 mm | inactive | 64 µg/mL (≈ 110 µM) |  | 
inactive | 128 µg/mL (≈ 240 µM) |  | inactive | inactive | inactive | O=[N+]([O-])c1ccc(-c2csc(N/N=C(/Cn3nnc4ccccc43)c3ccc(Br)cc3)n2)cc1 | inactive |  | inactive |  |  | inactive |  | inactive |  | inactive |  | inactive |  | inactive | MBC (Pseudomonas aeruginosa [2]): 256 µg/mL (≈ 479 µM); MFC99.9 (Candida albicans [4]): inactive; MIC (Candida albicans [4]): inactive; diameter of the inhibition zone (DIZ) (Escherichia coli [7]): inactive; zone of inhibition at 128 µg/disc (Pseudomonas aeruginosa [9]): 13.2 mm; diameter of the inhibition zone (DIZ) (Candida albicans [11]): inactive
inactive | 64 µg/mL (≈ 131 µM) |  | inactive | 64 µg/mL (≈ 131 µM) | inactive | O=[N+]([O-])c1ccc(/C(Cn2nnc3ccccc32)=N\Nc2nc(-c3ccc(Cl)cc3)cs2)cc1 | inactive |  | inactive |  |  | inactive | 18.7 mm | inactive |  | inactive |  | inactive | 128 µg/mL (≈ 261 µM) |  | MBC (Pseudomonas aeruginosa [2]): 128 µg/mL (≈ 261 µM); MFC99.9 (Candida albicans [4]): inactive; MIC (Candida albicans [4]): inactive; zone of inhibition at 128 µg/disc (Pseudomonas aeruginosa [9]): 16.7 mm; diameter of the inhibition zone (DIZ) (Candida albicans [11]): inactive
64 µg/mL (≈ 126 µM) | inactive | 128 µg/mL (≈ 252 µM) | 64 µg/mL (≈ 126 µM) | inactive | inactive | Fc1ccc(/C(Cn2nnc3ccccc32)=N\Nc2nc(-c3ccc(Br)cc3)cs2)cc1 |  | inactive | inactive | 256 µg/mL (≈ 505 µM) | 2 |  |  |  | inactive | inactive | 14.7 mm |  |  | inactive | MBC (Bacillus subtilis [1]): 128 µg/mL (≈ 252 µM); zone of inhibition at 128 µg/disc (Staphylococcus aureus [6]): 20.9 mm; diameter of the inhibition zone (DIZ) (Escherichia coli [7]): inactive; zone of inhibition at 128 µg/disc (Bacillus subtilis [8]): 22.8 mm; MBC (Staphylococcus aureus [12]): 128 µg/mL (≈ 252 µM)
128 µg/mL (≈ 240 µM) | inactive | 32 µg/mL (≈ 59.9 µM) | 64 µg/mL (≈ 120 µM) | inactive | inactive | O=[N+]([O-])c1ccc(/C(Cn2nnc3ccccc32)=N\Nc2nc(-c3ccc(Br)cc3)cs2)cc1 |  | inactive | inactive | 64 µg/mL (≈ 120 µM) | 2 |  |  |  | inactive | inactive | 17.3 mm |  |  | inactive | MBC (Bacillus subtilis [1]): 256 µg/mL (≈ 479 µM); zone of inhibition at 128 µg/disc (Staphylococcus aureus [6]): 22.6 mm; zone of inhibition at 128 µg/disc (Bacillus subtilis [8]): 15.3 mm; MBC (Staphylococcus aureus [12]): 128 µg/mL (≈ 240 µM)
128 µg/mL (≈ 225 µM) | inactive | 32 µg/mL (≈ 56.3 µM) | 32 µg/mL (≈ 56.3 µM) | inactive | inactive | Brc1ccc(/C(Cn2nnc3ccccc32)=N\Nc2nc(-c3ccc(Br)cc3)cs2)cc1 |  | inactive | inactive | 64 µg/mL (≈ 113 µM) | 2 |  |  |  | inactive | inactive | 18.1 mm |  |  | inactive | MBC (Bacillus subtilis [1]): 256 µg/mL (≈ 450 µM); zone of inhibition at 128 µg/disc (Staphylococcus aureus [6]): 23.4 mm; diameter of the inhibition zone (DIZ) (Escherichia coli [7]): inactive; zone of inhibition at 128 µg/disc (Bacillus subtilis [8]): 17.2 mm; MBC (Staphylococcus aureus [12]): 64 µg/mL (≈ 113 µM)
inactive | inactive |  | inactive | 128 µg/mL (≈ 216 µM) | inactive | O=[N+]([O-])c1ccc(-c2csc(N/N=C(/Cn3nnc4ccccc43)c3cc(C(F)(F)F)cc(C(F)(F)F)c3)n2)cc1 | inactive | inactive | inactive |  |  | inactive | 13.1 mm | inactive | inactive | inactive |  | inactive | 256 µg/mL (≈ 433 µM) |  | MFC99.9 (Candida albicans [4]): inactive; MIC (Candida albicans [4]): inactive; diameter of the inhibition zone (DIZ) (Candida albicans [11]): inactive
64 µg/mL (≈ 102 µM) | inactive |  | 64 µg/mL (≈ 102 µM) | inactive | inactive | FC(F)(F)c1cc(-c2csc(N/N=C(/Cn3nnc4ccccc43)c3ccc(Br)cc3)n2)cc(C(F)(F)F)c1 |  | inactive | inactive |  |  |  |  |  | inactive | inactive |  |  |  | inactive | MBC (Bacillus subtilis [1]): 128 µg/mL (≈ 205 µM); MFC99.9 (Candida albicans [4]): inactive; MIC (Candida albicans [4]): inactive; zone of inhibition at 128 µg/disc (Staphylococcus aureus [6]): 22.1 mm; diameter of the inhibition zone (DIZ) (Escherichia coli [7]): inactive; zone of inhibition at 128 µg/disc (Bacillus subtilis [8]): 20.3 mm; diameter of the inhibition zone (DIZ) (Candida albicans [11]): inactive; MBC (Staphylococcus aureus [12]): 64 µg/mL (≈ 102 µM)
inactive | 64 µg/mL (≈ 102 µM) |  | inactive | inactive | inactive | FC(F)(F)c1cc(/C(Cn2nnc3ccccc32)=N\Nc2nc(-c3ccc(Br)cc3)cs2)cc(C(F)(F)F)c1 | inactive |  | inactive |  |  | inactive |  | inactive |  | inactive |  | inactive |  | inactive | MBC (Pseudomonas aeruginosa [2]): 128 µg/mL (≈ 205 µM); MFC99.9 (Candida albicans [4]): inactive; MIC (Candida albicans [4]): inactive; zone of inhibition at 128 µg/disc (Pseudomonas aeruginosa [9]): 15.6 mm; diameter of the inhibition zone (DIZ) (Candida albicans [11]): inactive
 |  |  |  |  |  | O=C(N[C@H](CO)[C@H](O)c1ccc([N+](=O)[O-])cc1)C(Cl)Cl [CHLORAMPHENICOL] |  |  |  |  |  |  | 27.6 mm |  |  |  |  |  | 32 µg/mL (≈ 99 µM) |  | MBC (Bacillus subtilis [1]): 32 µg/mL (≈ 99 µM); MBC (Pseudomonas aeruginosa [2]): 32 µg/mL (≈ 99 µM); zone of inhibition at 128 µg/disc (Staphylococcus aureus [6]): 31.4 mm; zone of inhibition at 128 µg/disc (Bacillus subtilis [8]): 29.2 mm; zone of inhibition at 128 µg/disc (Pseudomonas aeruginosa [9]): 23.9 mm; MBC (Staphylococcus aureus [12]): 32 µg/mL (≈ 99 µM)
inactive | inactive | 64 µg/mL (≈ 128 µM) | inactive | 128 µg/mL (≈ 256 µM) | inactive | O=[N+]([O-])c1ccc(/C(Cn2nnc3ccccc32)=N\Nc2nc(-c3ccc([N+](=O)[O-])cc3)cs2)cc1 | inactive | inactive | inactive | 128 µg/mL (≈ 256 µM) | 2 | inactive | 17.5 mm | inactive | inactive | inactive | 14.3 mm | inactive | 256 µg/mL (≈ 511 µM) |  | 
inactive | inactive | 128 µg/mL (≈ 188 µM) | inactive | 128 µg/mL (≈ 188 µM) | inactive | FC(F)(F)c1cc(/C(Cn2nnc3ccccc32)=N\Nc2nc(-c3cc(C(F)(F)F)cc(C(F)(F)F)c3)cs2)cc(C(F)(F)F)c1 | inactive | inactive | inactive | 256 µg/mL (≈ 375 µM) | 2 | inactive | 16.4 mm | inactive | inactive | inactive | 11.7 mm | inactive | 256 µg/mL (≈ 375 µM) |  | 
